# Source: ChEMBL document CHEMBL2176962, “Repositioning HIV-1 integrase inhibitors for cancer therapeutics: 1,6-naphthyridine-7-carboxamide as a promising scaffold with drug-like properties” (J Med Chem, 2012)
# Calls of active or inactive are those of the source. No cut-off for these calls is given here.
# Key:
# MDA-MB-435 [1] = test: Cytotoxicity against human MDA-MB-435 cells incubated for 72 hrs by MTT assay; assay type: functional, cell-based; details: MDA-MB-435, 72 h
# In short: (§1)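 Cells were kept in DMEM (MDA-MB-435, MCF7, LNCaP) or RPMI (HT29, HCT116) with 10% heat-inactivated FBS and 2 mM L-glutamine, subconfluent and in exponential growth. They were seeded, allowed to adhere overnight, then exposed continuously to compound (10 mM DMSO stock) for 72 h. MTT was added to 0.3 mg/mL final for 3–4 h at 37 °C, formazan was dissolved in DMSO, and absorbance was read at 570 nm. Runs were in triplicate; IC50 came from log concentration versus percent cell kill.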
# MDA-MB-435 [2] = test: Induction of cell cycle arrest in human in human MDA-MB-435 cells assessed as accumulation at G0/G1 phase at 2 times cytotoxic IC50 level after 12 hrs by propidium iodide staining based flow cytometry; assay type: functional
# [3] = target: T1, Human immunodeficiency virus type 1 integrase (Human immunodeficiency virus 1, UniProt Q7ZJM1); test: Inhibition of HIV1 integrase 3'-processing activity using [32P]-labeled linear oligonucleotide substrate
# MDA-MB-435 [4] = test: Induction of cell cycle arrest in human in human MDA-MB-435 cells assessed as accumulation at G0/G1 phase at 2 times cytotoxic IC50 level after 48 hrs by propidium iodide staining based flow cytometry (reference value: 36%); assay type: functional
# MCF7 = test: Cytotoxicity against human MCF7 cells incubated for 72 hrs by MTT assay; assay type: functional, cell-based; details: MCF7, 72 h; in short: as §1
# MDA-MB-435 [5] = test: Inhibition of colony formation in human MDA-MB-435 cells at 10 uM treated continuously for 7 days by crystal violet staining based colony formation assay; assay type: functional, cell-based
# In short: (§2)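 MDA-MB-435 cells (500 per well) were adhered overnight and treated with compound at 10 μM, or across a dose range. The methods describe a 24 h treatment, then PBS washing and 7–10 days regrowth; the figure legend describes continuous 7-day treatment. Colonies were fixed and stained with 2% crystal violet containing 1% glutaraldehyde, then imaged.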
# [6] = target: T1, Human immunodeficiency virus type 1 integrase; test: Inhibition of HIV1 integrase strand transfer activity using [32P]-labeled linear oligonucleotide substrate
# HCT-116 [7] = test: Cytotoxicity against p53 deficient human HCT116 cells incubated for 72 hrs by MTT assay; assay type: functional, cell-based; details: HCT-116, 72 h; in short: as §1
# HCT-116 [8] = test: Cytotoxicity against p53 expressing human HCT116 cells incubated for 72 hrs by MTT assay; assay type: functional, cell-based; details: HCT-116, 72 h; in short: as §1
# HEY = test: Cytotoxicity against human HEY cells incubated for 72 hrs by MTT assay; assay type: functional, cell-based
# [9] = target: T2, Aurora kinase A (Homo sapiens) (UniProt O14965); test: Inhibition of Aurora A kinase at 10 uM in presence of ATP at Km level by kinase profiler method
# T2 sequence (whole entry): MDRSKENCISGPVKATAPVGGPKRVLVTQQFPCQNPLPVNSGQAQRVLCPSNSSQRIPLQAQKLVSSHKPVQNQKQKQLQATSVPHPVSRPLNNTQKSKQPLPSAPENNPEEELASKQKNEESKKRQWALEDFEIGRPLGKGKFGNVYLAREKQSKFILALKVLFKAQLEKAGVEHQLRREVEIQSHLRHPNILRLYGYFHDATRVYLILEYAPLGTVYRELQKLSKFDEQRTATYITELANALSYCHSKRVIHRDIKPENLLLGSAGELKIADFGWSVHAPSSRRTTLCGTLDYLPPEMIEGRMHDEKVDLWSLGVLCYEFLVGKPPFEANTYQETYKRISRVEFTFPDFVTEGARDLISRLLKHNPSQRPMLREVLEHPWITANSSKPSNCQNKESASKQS
# [10] = target: Tyrosine-protein kinase Lck (Homo sapiens) (UniProt P06239); test: Inhibition of LCK at 10 uM in presence of ATP at Km level by kinase profiler method
# [11] = system: Tyrosine-protein kinase ABL1 (Homo sapiens), P00519 [T315I]; test: Inhibition of Abl T315I mutant at 10 uM in presence of ATP at Km level by kinase profiler method
# [12] = target: Vascular endothelial growth factor receptor 2 (Homo sapiens) (UniProt P35968); details: at 10 µM
# [13] = target: Insulin-like growth factor 1 receptor (Homo sapiens) (UniProt P08069); test: Inhibition of IGF1R at 10 uM in presence of ATP at Km level by kinase profiler method
# [14] = target: Receptor tyrosine-protein kinase erbB-2 (Homo sapiens) (UniProt P04626); test: Inhibition of ErbB2 at 10 uM incubated for 60 mins using poly(Glu,Tyr)4:1 substrate and 10 uM ATP by ELISA
# In short: (§3)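 ELISA with Poly(Glu,Tyr)4:1 (20 μg/mL) precoated as substrate and 10 μM ATP, in 50 mM HEPES pH 7.4, 20 mM MgCl2, 0.1 mM MnCl2, 0.2 mM Na3VO4, 1 mM DTT. Compound was tested at 10 μM, in duplicate. Kinase reaction ran 60 min at 37 °C. Phosphotyrosine was detected with PY99 and HRP anti-mouse IgG, developed with o-phenylenediamine/H2O2, stopped with H2SO4 and read at 492 nm. Inhibition = [1 − A492 treated/A492 control] × 100%. References: lapatinib (ErbB2) and PP2 (Src), each at 10 μM.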
# SK-BR-3 = test: Cytotoxicity against human SKBR3 cells incubated for 72 hrs by MTT assay; assay type: functional, cell-based; details: SK-BR-3, 72 h
# [15] = target: Fibroblast growth factor receptor 1 (Homo sapiens) (UniProt P11362); test: Inhibition of FGFR1 at 10 uM in presence of ATP at Km level by kinase profiler method
# [16] = target: Proto-oncogene tyrosine-protein kinase Src (Homo sapiens) (UniProt P12931); test: Inhibition of SRC at 10 uM incubated for 60 mins using poly(Glu,Tyr)4:1 substrate and 10 uM ATP by ELISA; in short: as §3
# MDA-MB-435 [17] = test: Induction of cell cycle arrest in human in human MDA-MB-435 cells assessed as accumulation at G0/G1 phase at 2 times cytotoxic IC50 level after 12 to 48 hrs by propidium iodide staining based flow cytometry; assay type: functional
# HT-29 = test: Cytotoxicity against human HT-29 cells incubated for 72 hrs by MTT assay; assay type: functional, cell-based; details: HT-29, 72 h; in short: as §1
# MDA-MB-435 [18] = test: Inhibition of colony formation in human MDA-MB-435 cells treated continuously for 7 days by crystal violet staining based colony formation assay; assay type: functional, cell-based; in short: as §2
# LNCaP = test: Cytotoxicity against human LNCAP cells incubated for 72 hrs by MTT assay; assay type: functional, cell-based; in short: as §1
# [19] = target: Angiopoietin-1 receptor (Homo sapiens) (UniProt Q02763); test: Inhibition of TIE2 at 10 uM in presence of ATP at Km level by kinase profiler method
# [20] = target: Hepatocyte growth factor receptor (Homo sapiens) (UniProt P08581); test: Inhibition of MET at 10 uM in presence of ATP at Km level by kinase profiler method
# [21] = target: Vascular endothelial growth factor receptor 2 (Homo sapiens) (UniProt P35968); test: Inhibition of KDR at 10 uM in presence of ATP at Km level by kinase profiler method
# Sequence of Fibroblast growth factor receptor 1 (Homo sapiens) (P11362 22-822 limits assumed): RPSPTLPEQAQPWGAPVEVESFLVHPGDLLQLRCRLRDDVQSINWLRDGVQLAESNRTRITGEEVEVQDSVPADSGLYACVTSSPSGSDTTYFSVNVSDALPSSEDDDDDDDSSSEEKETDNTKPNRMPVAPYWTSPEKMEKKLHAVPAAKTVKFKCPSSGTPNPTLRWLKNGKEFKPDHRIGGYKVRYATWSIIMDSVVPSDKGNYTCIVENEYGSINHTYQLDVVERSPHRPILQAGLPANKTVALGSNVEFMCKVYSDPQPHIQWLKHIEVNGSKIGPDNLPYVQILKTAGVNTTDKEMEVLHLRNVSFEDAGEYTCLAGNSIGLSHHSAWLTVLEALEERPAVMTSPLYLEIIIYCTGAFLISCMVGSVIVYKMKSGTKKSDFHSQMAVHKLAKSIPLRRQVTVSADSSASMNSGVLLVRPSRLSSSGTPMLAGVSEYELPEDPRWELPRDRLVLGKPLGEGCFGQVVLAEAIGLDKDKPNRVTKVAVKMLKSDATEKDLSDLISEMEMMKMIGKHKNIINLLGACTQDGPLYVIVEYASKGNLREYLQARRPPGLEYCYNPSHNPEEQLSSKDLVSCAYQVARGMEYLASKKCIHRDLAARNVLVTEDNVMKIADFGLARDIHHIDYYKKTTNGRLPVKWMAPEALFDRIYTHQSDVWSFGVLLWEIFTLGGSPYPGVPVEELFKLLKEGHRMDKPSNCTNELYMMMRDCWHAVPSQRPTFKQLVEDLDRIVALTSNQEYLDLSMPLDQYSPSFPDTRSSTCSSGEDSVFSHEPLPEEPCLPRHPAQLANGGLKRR
# Sequence of Proto-oncogene tyrosine-protein kinase Src (Homo sapiens) (P12931 2-536 limits assumed): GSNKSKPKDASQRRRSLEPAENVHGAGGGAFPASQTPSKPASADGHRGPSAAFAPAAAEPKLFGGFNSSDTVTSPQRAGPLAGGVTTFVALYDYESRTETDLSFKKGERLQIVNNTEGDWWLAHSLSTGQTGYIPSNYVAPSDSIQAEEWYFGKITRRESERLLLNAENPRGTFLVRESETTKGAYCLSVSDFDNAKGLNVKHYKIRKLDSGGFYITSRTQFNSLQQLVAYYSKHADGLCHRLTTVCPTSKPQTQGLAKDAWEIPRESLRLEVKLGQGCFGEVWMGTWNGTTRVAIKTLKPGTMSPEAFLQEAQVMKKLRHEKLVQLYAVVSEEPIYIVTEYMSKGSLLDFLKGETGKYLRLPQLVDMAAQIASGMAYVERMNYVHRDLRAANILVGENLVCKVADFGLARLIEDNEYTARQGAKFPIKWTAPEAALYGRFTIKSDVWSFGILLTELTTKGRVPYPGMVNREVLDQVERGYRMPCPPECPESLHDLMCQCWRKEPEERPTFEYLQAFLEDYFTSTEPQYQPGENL
# Sequence of Vascular endothelial growth factor receptor 2 (Homo sapiens) (P35968 whole entry): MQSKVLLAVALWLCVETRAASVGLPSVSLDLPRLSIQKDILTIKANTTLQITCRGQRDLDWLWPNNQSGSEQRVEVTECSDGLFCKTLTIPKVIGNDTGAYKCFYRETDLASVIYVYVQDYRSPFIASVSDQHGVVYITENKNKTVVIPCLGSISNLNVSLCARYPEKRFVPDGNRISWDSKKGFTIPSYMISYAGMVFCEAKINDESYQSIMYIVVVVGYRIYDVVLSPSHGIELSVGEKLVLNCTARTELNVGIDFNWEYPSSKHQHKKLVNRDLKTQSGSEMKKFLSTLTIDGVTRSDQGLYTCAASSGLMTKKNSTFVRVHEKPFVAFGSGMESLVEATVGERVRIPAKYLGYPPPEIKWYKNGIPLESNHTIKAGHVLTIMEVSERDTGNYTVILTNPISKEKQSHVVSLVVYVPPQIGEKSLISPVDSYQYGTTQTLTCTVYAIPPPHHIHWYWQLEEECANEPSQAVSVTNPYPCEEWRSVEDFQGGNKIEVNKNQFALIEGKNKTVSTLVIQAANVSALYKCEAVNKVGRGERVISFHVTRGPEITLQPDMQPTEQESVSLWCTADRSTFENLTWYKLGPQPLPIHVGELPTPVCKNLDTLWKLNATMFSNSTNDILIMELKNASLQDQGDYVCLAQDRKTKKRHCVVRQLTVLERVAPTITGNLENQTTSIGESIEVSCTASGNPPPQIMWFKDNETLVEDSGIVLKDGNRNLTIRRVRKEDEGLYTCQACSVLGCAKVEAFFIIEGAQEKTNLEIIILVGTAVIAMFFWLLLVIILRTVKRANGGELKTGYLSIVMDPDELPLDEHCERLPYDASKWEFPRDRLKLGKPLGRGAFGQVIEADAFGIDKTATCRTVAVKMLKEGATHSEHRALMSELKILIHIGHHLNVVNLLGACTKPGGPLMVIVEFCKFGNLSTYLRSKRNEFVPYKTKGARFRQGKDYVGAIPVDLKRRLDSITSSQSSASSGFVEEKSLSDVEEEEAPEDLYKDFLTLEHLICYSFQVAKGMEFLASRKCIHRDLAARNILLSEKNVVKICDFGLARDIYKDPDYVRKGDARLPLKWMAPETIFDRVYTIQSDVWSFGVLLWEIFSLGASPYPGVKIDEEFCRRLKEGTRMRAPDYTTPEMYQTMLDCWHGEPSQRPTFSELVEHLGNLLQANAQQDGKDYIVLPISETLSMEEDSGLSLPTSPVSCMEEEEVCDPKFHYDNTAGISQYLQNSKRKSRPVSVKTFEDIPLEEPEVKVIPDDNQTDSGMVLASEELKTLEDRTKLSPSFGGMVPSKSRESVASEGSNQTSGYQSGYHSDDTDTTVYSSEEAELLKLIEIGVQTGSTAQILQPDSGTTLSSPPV
# Sequence of Insulin-like growth factor 1 receptor (Homo sapiens) (P08069 31-736 limits assumed): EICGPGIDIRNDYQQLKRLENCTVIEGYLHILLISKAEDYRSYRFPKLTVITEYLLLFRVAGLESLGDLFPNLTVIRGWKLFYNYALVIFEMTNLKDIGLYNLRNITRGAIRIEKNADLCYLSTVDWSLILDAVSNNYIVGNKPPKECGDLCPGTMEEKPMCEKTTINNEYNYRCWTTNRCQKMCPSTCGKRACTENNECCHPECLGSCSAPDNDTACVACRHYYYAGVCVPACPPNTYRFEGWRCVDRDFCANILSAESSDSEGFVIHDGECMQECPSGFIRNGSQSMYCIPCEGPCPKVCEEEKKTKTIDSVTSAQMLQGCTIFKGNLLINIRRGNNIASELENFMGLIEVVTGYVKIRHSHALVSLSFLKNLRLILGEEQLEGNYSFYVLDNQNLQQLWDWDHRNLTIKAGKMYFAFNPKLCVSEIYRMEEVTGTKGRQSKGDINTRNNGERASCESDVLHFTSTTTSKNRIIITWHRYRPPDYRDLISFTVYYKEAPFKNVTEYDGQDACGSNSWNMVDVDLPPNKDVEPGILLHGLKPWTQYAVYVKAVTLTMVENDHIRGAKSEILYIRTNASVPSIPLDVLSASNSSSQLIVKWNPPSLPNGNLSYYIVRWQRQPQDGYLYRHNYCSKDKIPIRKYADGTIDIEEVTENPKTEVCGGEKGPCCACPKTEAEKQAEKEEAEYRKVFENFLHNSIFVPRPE
# Sequence of Insulin-like growth factor 1 receptor (Homo sapiens) (P08069 741-1367 limits assumed): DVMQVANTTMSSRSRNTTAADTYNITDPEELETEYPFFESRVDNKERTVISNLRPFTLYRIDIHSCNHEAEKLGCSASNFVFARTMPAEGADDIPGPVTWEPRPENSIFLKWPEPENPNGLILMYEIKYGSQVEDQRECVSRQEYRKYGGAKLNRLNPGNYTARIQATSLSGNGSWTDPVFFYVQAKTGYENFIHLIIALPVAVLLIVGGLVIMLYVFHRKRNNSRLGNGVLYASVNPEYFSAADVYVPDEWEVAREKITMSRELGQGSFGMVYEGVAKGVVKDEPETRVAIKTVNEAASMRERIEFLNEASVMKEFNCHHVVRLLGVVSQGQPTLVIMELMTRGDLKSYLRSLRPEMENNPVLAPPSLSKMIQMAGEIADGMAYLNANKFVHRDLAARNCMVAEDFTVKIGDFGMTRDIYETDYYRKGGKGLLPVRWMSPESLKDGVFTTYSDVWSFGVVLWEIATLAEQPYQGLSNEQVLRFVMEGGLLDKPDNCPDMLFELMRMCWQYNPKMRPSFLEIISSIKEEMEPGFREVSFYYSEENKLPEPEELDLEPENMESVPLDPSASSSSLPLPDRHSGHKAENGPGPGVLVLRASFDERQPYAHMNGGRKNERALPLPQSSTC
# Sequence of Tyrosine-protein kinase Lck (Homo sapiens) (P06239 2-509 limits assumed): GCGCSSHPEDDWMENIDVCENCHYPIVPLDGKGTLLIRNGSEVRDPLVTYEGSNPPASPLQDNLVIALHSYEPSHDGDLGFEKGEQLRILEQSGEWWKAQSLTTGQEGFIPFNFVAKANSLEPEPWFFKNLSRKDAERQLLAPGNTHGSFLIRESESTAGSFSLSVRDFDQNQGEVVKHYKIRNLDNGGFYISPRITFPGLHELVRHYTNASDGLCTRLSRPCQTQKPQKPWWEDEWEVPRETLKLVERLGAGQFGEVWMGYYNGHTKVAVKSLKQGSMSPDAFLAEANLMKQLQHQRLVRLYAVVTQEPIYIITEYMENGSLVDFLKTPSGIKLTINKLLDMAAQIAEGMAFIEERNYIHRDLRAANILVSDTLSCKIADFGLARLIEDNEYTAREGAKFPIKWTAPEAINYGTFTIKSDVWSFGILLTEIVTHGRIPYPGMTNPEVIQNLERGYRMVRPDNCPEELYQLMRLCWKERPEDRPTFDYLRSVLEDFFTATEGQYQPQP
# T1 sequence (Q7ZJM1 whole entry): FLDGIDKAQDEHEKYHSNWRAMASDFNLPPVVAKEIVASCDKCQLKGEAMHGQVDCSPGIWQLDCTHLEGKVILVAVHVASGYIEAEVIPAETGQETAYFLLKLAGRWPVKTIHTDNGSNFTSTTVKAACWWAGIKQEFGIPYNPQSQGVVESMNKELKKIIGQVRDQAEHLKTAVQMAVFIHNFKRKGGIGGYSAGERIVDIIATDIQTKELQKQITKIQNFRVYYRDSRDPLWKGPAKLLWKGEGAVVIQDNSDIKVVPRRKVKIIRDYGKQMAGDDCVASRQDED
SMILES,IC50 (MDA-MB-435 [1]),IC50 (MCF7),inhibition (MDA-MB-435 [5]),IC50 (HCT-116 [7]),IC50 (HCT-116 [8]),IC50 (HEY),inhibition [12],inhibition [13],inhibition [14],IC50 (SK-BR-3),inhibition [15],inhibition [16],IC50 (HT-29),IC50 (LNCaP),also measured
NCCCNc1c(C(=O)NCc2ccc(F)cc2)nc(Br)c2cccnc12,5 µM,6 µM,Active,18 µM,> 20 µM,–,–,–,–,–,–,–,–,–,Activity (MDA-MB-435 [2]): Active; IC50 [3]: > 100 µM; Activity (MDA-MB-435 [4]): 61%; IC50 [6]: > 100 µM
N[C@H]1CC[C@H](Nc2c(C(=O)NCc3ccc(Cl)cc3Cl)nc(Br)c3cccnc23)CC1,5.8 µM,–,–,–,6 µM,5 µM,41%,Active,13%,6 µM,Active,90%,–,–,inhibition [9]: Active; inhibition [10]: Active; inhibition [11]: Active
N[C@H]1CC[C@H](Nc2c(C(=O)NCc3ccc(F)cc3)nc(Br)c3cccnc23)CC1,6 µM,2 µM,Active,4 µM,7 µM,–,–,–,7%,2 µM,–,13%,< 1 µM,5 µM,Activity (MDA-MB-435 [17]): Active; inhibition (MDA-MB-435 [18]): Dose-dependent effect
COc1ccc(CNC(=O)c2nc(Br)c3cccnc3c2N[C@H]2CC[C@H](N)CC2)cc1,5 µM,–,–,–,3 µM,4 µM,2%,Active,0%,5 µM,Active,76%,–,–,inhibition [19]: Active; inhibition [20]: Active; inhibition [21]: Active
N[C@H]1CC[C@H](Nc2c(C(=O)NCc3ccc(Cl)cc3)nc(Br)c3cccnc23)CC1,1 µM,–,–,–,4 µM,1 µM,34%,Active,0%,2 µM,Active,70%,–,–,inhibition [9]: Active; inhibition [10]: Active; inhibition [11]: Active
O=C(NCc1ccc(F)cc1)c1nc(Br)c2cccnc2c1NC1CCNCC1,7 µM,3 µM,Active,6 µM,9.2 µM,–,0%,–,1%,1 µM,–,9%,4 µM,6 µM,–
NCCCCCCNc1c(C(=O)NCc2ccc(F)cc2)nc(Br)c2cccnc12,6 µM,2 µM,Active,> 10 µM,7 µM,–,0%,–,–,3 µM,–,18%,5 µM,8 µM,–
